Assay outcomes: PubChem, Johns Hopkins Ion Channel Center
Hits are enriched below; roughly 2.3% of the tested compounds scored in any of these assays.
TRPC4 potent: allosterically enhances the mouse TRPC4 cation channel. HEK293 TRPC4beta/mu-opioid, DAMGO EC20, Fluo-4 Ca2+ flux; active compounds read high. B-score at 10 µM. Q9QUQ5. 310,000 compounds, 0.42% hits;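 active means B-score of calcium response area above 5 SD of library B-scores, with initial fluorescence ratio within 5 SD of library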;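 further: B-score of integrated fluorescence ratio over time as area under calcium response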
TRPC6 activator: activators of mouse TRPC6 channel; Q61143; HEK293-TRPC6 membrane potential dye fluorescence; active compounds read high; 310,000 compounds, 0.13% hits; B-score at 10 µM;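 active means B-score of the integrated fluorescence ratio above library mean plus 3 SD, and starting fluorescence ratio within library mean plus 5 SD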;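 further: higher score means more depolarization so channel activation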
TRPC6 inh: mouse TRPC6 channel inhibition; Q61143; HEK293-TRPC6, membrane potential dye, ACh-evoked depolarization; active compounds read low; B-score at 10 µM; 310,000 compounds, 1.1% hits;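 active means B-score under library mean minus 3 SD, initial fluorescence not abnormally high, positive integrated signal ratio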;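 further: B-score derived from integrated fluorescence ratio over the kinetic read; more negative B-score means stronger inhibition of depolarization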
TRPC4 agonist: activators of mouse TRPC4 channel. Q9QUQ5. HEK293 TRPC4beta/mu-opioid, Fluo4 calcium fluorescence; active compounds read high. B-score at 10 µM. 310,000 compounds, 0.49% hits;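 active means B-score above 5 SD of library B-scores, and initial fluorescence ratio not above library mean plus 5 SD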;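 further: positive B-score marks a calcium rise read as TRPC4 activation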
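Material: HEK293 stable line with TRPC4beta plus mu-opioid receptor; technique: Fluo4 calcium-sensitive dye fluorescence, kinetic, 1 Hz baseline; timing: Fluo4 dye loading 45 min at room temperature, 110 s recording; controls: assay buffer as low control, maximal DAMGO as high control; read-out: integrated baseline-normalised fluorescence ratio, converted to per-well B score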
TRPC4 inh: TRPC4 (mouse) channel inhibition; B-score at 10 µM; Q9QUQ5; 300,000 compounds, 0.39% hits; AID 2247; HEK293 TRPC4beta/mu-opioid, DAMGO-evoked Fluo4 calcium flux; active compounds read low;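 active means B-score over 3 SD under the library average, no early fluorescence shift, positive overall ratio signal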
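Signal: kinetic Fluo4 fluorescence imaging of calcium influx. Material: stable TRPC4beta/mu-opioid receptor HEK293 cells. Probe or stimulus: DAMGO in two steps, submaximal then maximal.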
TRPC4 spec 2: mouse TRPC4 off-target activity of TRPC6 inhibitors, second screen. AID 2776. 920 compounds, 42% hits. shares compounds with TRPC6 inh. HEK293 TRPC4/MOR, membrane potential dye fluorescence; channel activated by saturating DAMGO dose. inhibition, % at 10 µM;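 active means compounds whose fluorescence signal differed from control wells by over 3 SD, either direction, in both duplicate plates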
TRPC4 spec: mouse TRPC4 off-target activity of TRPC6 inhibitors. shares compounds with TRPC6 inh. HEK293 TRPC4/mu-opioid, membrane potential fluorescence. activity change, negative = inhibition, % at 10 µM. 920 compounds, 61% hits. AID 2777;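 active means rise or fall in signal beyond 3 SD of buffer-only wells in both replicate plates, either sign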;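 further: integrated kinetic ratio of fluorescence range over baseline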
HEK293 MPD ctr 2-1: second check of TRPC6 inhibitor effects in parental HEK293 cells | shares compounds with TRPC6 inh | parental HEK293 membrane potential dye fluorescence; maximal acetylcholine challenge after compound addition | signal change vs control, % at 10 µM | 920 compounds, 31% hits | AID 2779;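 active means membrane potential signal moving either way by over 3 SD of the maximum-effect control, in both duplicate plates, meaning non-specific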
HEK293 MPD ctr-1: parental HEK293 nonspecific activity of TRPC6 inhibitors; shares compounds with TRPC6 inh; parental HEK293 membrane potential dye fluorescence; membrane potential signal change, % at 10 µM; 920 compounds, 60% hits; AID 2780;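 active means membrane potential signal shifting up or down by more than 3 SD of buffer-only wells, on both duplicate plates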
HEK293 MPD ctr-2: parental HEK293 nonspecific activity of TRPC6 modulators; 2,400 compounds, 51% hits; membrane potential signal change, % at 10 µM; membrane potential dye fluorescence; AID 488924; shares compounds with TRPC6 inh;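 active means membrane potential signal moves up or down beyond 5 SD from buffer-only wells, on both duplicate plates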
HEK293 MPD ctr 2-2: second check of TRPC6 modulator effects in parental HEK293 cells. shares compounds with TRPC6 inh. membrane potential dye fluorescence; after compound, maximal acetylcholine stimulation. inhibition, % at 10 µM. 2,400 compounds, 14% hits. AID 488926;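 active means membrane potential signal drops by more than 5 SD from the mean control signal, in both duplicate plates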;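 further: plate controls were acetylcholine ECmax control wells for no effect and buffer only wells for full effect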
TRPC4 ctr mod: mouse TRPC4 off-target activity of TRPC6 modulators; shares compounds with TRPC6 inh; AID 488927; percent change from control (negative = decrease, positive = increase), % at 10 µM; 2,400 compounds, 69% hits; HEK293 TRPC4/mu-opioid, membrane potential fluorescence;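 active means membrane potential signal moved up or down beyond 5 SD of buffer control wells, in both duplicate plates, actives on both sides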;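 further: plate controls were assay buffer wells for no effect and DAMGO maximal-effect wells for full effect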
TRPC4 ctr inh 2: second selectivity test of TRPC6 modulators against mouse TRPC4 | shares compounds with TRPC6 inh | HEK293 TRPC4/mu-opioid, membrane potential dye fluorescence; stimulated with maximal-effect DAMGO | inhibition, % at 10 µM | 2,400 compounds, 55% hits;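 active means drop in membrane potential signal beyond 5 SD of the control wells in both duplicate plates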;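 further: TRPC4 counter screen for TRPC6 hits run under conditions tuned for TRPC6 not TRPC4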
TRPC6 block conf: confirmation of mouse TRPC6 inhibitors; shares compounds with TRPC6 inh; HEK293-TRPC6, membrane potential dye, ACh-evoked depolarization; inhibition, % at 10 µM; 3,300 compounds, 43% hits;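 active means fluorescence ratio falls more than 5 SD below the full-stimulation control mean, in both duplicate runs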;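 further: integrated fluorescence ratio of peak minus minimum over baseline after agonist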
TRPC6 act conf: mouse TRPC6 activator confirmation; 2,800 compounds, 11% hits; HEK293-TRPC6 membrane potential dye fluorescence, FDSS; shares compounds with TRPC6 inh; activation, % at 10 µM; AID 488961;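 active means ratio signal rise beyond 5 SD above unstimulated control wells' mean, seen in both duplicate runs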;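 further: plate controls were buffer EC0 wells for no effect and acetylcholine ECmax response for full effect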
* = called active by the depositor; i = inactive; x = not tested or not shown.

SMILES | TRPC4 potent | TRPC6 activator | TRPC6 inh | TRPC4 agonist | TRPC4 inh | HEK293 MPD ctr-2 | HEK293 MPD ctr 2-2 | TRPC4 ctr mod | TRPC4 ctr inh 2 | TRPC6 block conf | TRPC6 act conf | others
COc1ccc2c(c1)N(C)/C(=C1/SC(=NCc3ccccc3)N(c3ccccc3)C1=O)S2 | i | i | -6.5* | i | i | i | i | i | i | i | i
O=C(OCC(=O)N1CCCC1=O)c1cccc(S(=O)(=O)N2CCOCC2)c1 | i | i | i | i | i | x | x | x | x | x | x
CN1CCC23c4ccccc4NC1C21CCN(C)C3Nc2ccccc21 | i | i | i | i | i | x | x | x | x | x | x
CCOc1ccc(NC(=S)NCc2ccc3[nH]c(C)cc3c2)cc1 | i | i | -8.1* | i | i | x | x | x | x | i | i | TRPC4 spec 2=i;TRPC4 spec=-9.5%*;HEK293 MPD ctr 2-1=i;HEK293 MPD ctr-1=-150%*
COc1ccc(CNC(C)C23CC4CC(CC(C4)C2)C3)c(OC)c1OC (configuration not stated) | i | i | -8.1* | i | i | x | x | x | x | 96%* | x | TRPC4 spec 2=i;TRPC4 spec=35%*;HEK293 MPD ctr 2-1=i;HEK293 MPD ctr-1=19%*
CCc1ccc(S(=O)(=O)/N=C2\C=C(Nc3ccc(O)cc3)C(=O)c3ccccc32)cc1 | i | i | i | i | i | x | x | x | x | x | x
Cc1ccc(-c2nc3ncccn3c2NC2CCCC2)o1 | i | i | i | i | i | x | x | x | x | x | x
CN(C)CCCN(C(=O)c1ccc(C(=O)c2ccccc2)cc1)c1nc2c(F)cccc2s1 | i | i | -6.2* | i | i | i | i | i | 82%* | 60%* | i
Cc1ccc2nc(NC(=O)CSc3nc(=O)n(CCN(C)C)c4c3CCCC4)sc2c1 | i | i | i | i | i | x | x | x | x | x | x
COc1cccc2sc3ccc(NCCC4CCCN4C)cc3c(=O)c12 (configuration not stated) | i | i | -6.8* | i | i | x | x | x | x | i | x | TRPC4 spec 2=65%*;TRPC4 spec=21%*;HEK293 MPD ctr 2-1=i;HEK293 MPD ctr-1=17%*
COc1ccc(-c2ccc(SCC(=O)c3ccccc3)nn2)cc1OC | i | i | i | i | i | x | x | x | x | x | x
O=C(c1c(O)c2ccccc2oc1=O)C1CCCCC1 | i | i | i | i | i | x | x | x | x | x | x
CN1CCN(Cc2ccc(Sc3ccc(Cl)cc3)c([N+](=O)[O-])c2)CC1 | i | i | -6.5* | i | i | i | i | -14%* | 52%* | 44%* | i
CCOc1cc(/C=N/NC(=O)CCCC(=O)NC2CCCCC2)ccc1O | i | i | i | i | i | x | x | x | x | x | x
COc1cc2c(cc1NC(=O)Nc1ccc(C)cc1)oc1ccccc12 | i | i | i | i | i | x | x | x | x | x | x
